Source: ChEMBL document CHEMBL2150978, “Phosphorodiamidates as a promising new phosphate prodrug motif for antiviral drug discovery: application to anti-HCV agents” (J Med Chem, 2011)

Tests used:
Hepatitis C virus = experiment: Antiviral activity against Hepatitis C virus subtype 1b Con1 infected in human Huh7 cells assessed as inhibition of HCV replicon-encoded Renilla luciferase reporter activity after 72 hrs by HCV replicon assay; type: functional, organism-based, Hepacivirus hominis; details: Con1, Huh-7, 72 h
Outline: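 Huh7 cells stably carrying a bicistronic subgenomic genotype 1b (Con1) replicon with Renilla luciferase reporter, seeded at 2 × 10⁴ cells/well the day before. Four-fold serial dilutions in growth medium, no-drug controls on each plate; 3 days at 37 °C, 5% CO₂. Luciferase reagent 20 min, then luminescence (RLU) read; EC₅₀ derived.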

[1] = Cytotoxicity against human HuH7 cells after 3 days; type: cell-based, Huh-7
Outline: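 Huh7 replicon cells seeded at 2 × 10⁴ per well one day before dosing. Four-fold serial dilutions in growth medium, no-drug controls on each plate. Incubated 3 days at 37 °C, 5% CO₂. Viability read by CellTiter-Glo luminescence after 20 min with reagent.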

| Structure (SMILES) | EC50 (Hepatitis C virus) [µM] | EC90 (Hepatitis C virus) [µM] | CC50 at 72 h [1] [µM] |
| --- | --- | --- | --- |
| COc1nc(N)nc2c1ncn2[C@@H]1O[C@H](COP(=O)(N[C@H](C(=O)OC2CCCCC2)c2ccccc2)N[C@H](C(=O)OC2CCCCC2)c2ccccc2)[C@@H](O)[C@@]1(C)O (mixture of isomers) | 0.32 | 1.8 | 18 |
| COc1nc(N)nc2c1ncn2[C@@H]1O[C@H](COP(=O)(N[C@H](C(=O)OCC(C)(C)C)c2ccccc2)N[C@H](C(=O)OCC(C)(C)C)c2ccccc2)[C@@H](O)[C@@]1(C)O (mixture of isomers) | 0.27 | 1.5 | 24 |
| COc1nc(N)nc2c1ncn2[C@@H]1O[C@H](COP(=O)(N[C@H](C(=O)N[C@@H](C)C(=O)OCC(C)(C)C)C(C)C)N[C@H](C(=O)N[C@@H](C)C(=O)OCC(C)(C)C)C(C)C)[C@@H](O)[C@@]1(C)O (mixture of isomers) | 0.54 | 2.4 | > 100 |
| COc1nc(N)nc2c1ncn2[C@@H]1O[C@H](COP(=O)(NCCC(=O)OCc2ccccc2)NCCC(=O)OCc2ccccc2)[C@@H](O)[C@@]1(C)O (mixture of isomers) | 3.8 | > 10 | > 100 |
| CCCCNP(=O)(NCCCC)OC[C@H]1O[C@@H](n2cnc3c(OC)nc(N)nc32)[C@](C)(O)[C@@H]1O (mixture of isomers) | 37.8 | > 40 | > 100 |
| COc1nc(N)nc2c1ncn2[C@@H]1O[C@H](COP(=O)(N2CCOCC2)N2CCOCC2)[C@@H](O)[C@@]1(C)O (mixture of isomers) | > 100 | > 100 | > 100 |
| COc1nc(N)nc2c1ncn2[C@@H]1O[C@H](COP(=O)(N[C@@H](C)C(=O)OC2CCCCC2)N[C@@H](C)C(=O)OC2CCCC2)[C@@H](O)[C@@]1(C)O (mixture of isomers) | 0.04 | 0.16 | > 100 |
| COc1nc(N)nc2c1ncn2[C@@H]1O[C@H](COP(=O)(N[C@@H](C)C(=O)OCc2ccccc2)N[C@@H](C)C(=O)OCC(C)(C)C)[C@@H](O)[C@@]1(C)O (mixture of isomers) | 0.15 | 0.4 | > 100 |
| COc1nc(N)nc2c1ncn2[C@@H]1O[C@H](COP(=O)(N[C@@H](C)C(=O)OCC(C)(C)C)N[C@@H](C)C(=O)OC(C)(C)C)[C@@H](O)[C@@]1(C)O (mixture of isomers) | 0.15 | 0.57 | > 100 |
| COc1nc(N)nc2c1ncn2[C@@H]1O[C@H](COP(=O)(N[C@@H](C)C(=O)OCC(C)(C)C)N[C@@H](C)C(=O)OC2CCCCC2)[C@@H](O)[C@@]1(C)O (mixture of isomers) | 0.04 | 0.15 | > 100 |
| COC(=O)[C@@H]1CCCN1P(=O)(N[C@@H](C)C(=O)OCC(C)(C)C)OC[C@H]1O[C@@H](n2cnc3c(OC)nc(N)nc32)[C@](C)(O)[C@@H]1O (mixture of isomers) | 0.49 | 2.2 | > 100 |
| COC(=O)[C@@H](NP(=O)(N[C@@H](C)C(=O)OCC(C)(C)C)OC[C@H]1O[C@@H](n2cnc3c(OC)nc(N)nc32)[C@](C)(O)[C@@H]1O)C(C)C (mixture of isomers) | 0.17 | 0.69 | > 100 |
| CCCCNP(=O)(N[C@@H](C)C(=O)OCc1ccccc1)OC[C@H]1O[C@@H](n2cnc3c(OC)nc(N)nc32)[C@](C)(O)[C@@H]1O (mixture of isomers) | 0.44 | 1.68 | > 100 |
| CCCCNP(=O)(N[C@@H](C)C(=O)OCC(C)(C)C)OC[C@H]1O[C@@H](n2cnc3c(OC)nc(N)nc32)[C@](C)(O)[C@@H]1O (mixture of isomers) | 0.41 | 1.5 | > 100 |
| CCCCCNP(=O)(N[C@@H](C)C(=O)OCC(C)(C)C)OC[C@H]1O[C@@H](n2cnc3c(OC)nc(N)nc32)[C@](C)(O)[C@@H]1O (mixture of isomers) | 0.11 | 0.52 | > 100 |
